Reference: paper PMC10938134 (International Journal for Parasitology: Drugs and Drug …, 2024)

Legend:
[1] = tested on: bloodstream stage of Trypanosoma brucei brucei; assay: Viability assay for T. brucei brucei; format: cell-based; conditions: 24 h
[2] = tested on: redox biosensor hGrx1-roGFP2 in bloodstream T. b. brucei; assay: Redox reporter assay for T. brucei brucei; format: cell-based, Trypanosoma brucei brucei; conditions: compound at its EC50 for 1 h; p < 0.001 compared to DMSO-treated parasites
Method in brief: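 Exponential-phase bloodstream parasites expressing the redox biosensor were exposed for 1 h to the test compound, with 1% v/v DMSO as vehicle and untreated cells as minimum. Diamide at 500 μM for 20 min gave maximum oxidation. Samples were then incubated for 20 min with 1 mM DTT. Flow cytometry gave % biosensor oxidation relative to these maximum and minimum conditions.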

[3] = Trypanosoma brucei, bloodstream parasites, 24 h incubation, compounds tested at 5 μM

For `N=C(N)c1ccc(N=NNc2ccc(C(=N)N)cc2)cc1` [Ber, Berenil, reference compound], which EC50 ([1]; bloodstream T. b. brucei, concentration-response curves) is on record?
Its EC50 is 430 ± 70 nM.

`OC[C@H]1O[C@@H]([Se]Cc2ccc3ccccc3n2)[C@H](O)[C@@H](O)[C@@H]1O` [compound 11, Quinolin-2-ylmethyl 1-seleno-β-D-glucopyranoside] was tested. Which EC50 ([1]; Trypanosoma brucei) did it give?
The EC50 was roughly 5000 nM.

What about the viability at 5 µM ([1]; Trypanosoma brucei) of the same compound?
The viability at 5 µM was 57.5 ± 3.8%.

`CC(=O)OC[C@H]1O[C@@H]([Se]Cc2ccc3ccccc3n2)[C@H](OC(C)=O)[C@@H](OC(C)=O)[C@@H]1OC(C)=O` [compound 12, Quinolin-2-ylmethyl 2,3,4,6-tetra-O-acetyl-1-seleno-β-D-glucopyranoside] was tested. Which “significant oxidation of the redox biosensor (in words)” value [2] did it give?
The value was “Except for the quinolino Se-glycoside 12”.

How did the viability at 5 µM [1, 3] turn out when `COc1ccc2c(C[Se][C@@H]3O[C@H](CO)[C@@H](O)[C@H](O)[C@H]3O)cc(=O)oc2c1` [compound 13, 7-Methoxycoumarin-4-ylmethyl 1-seleno-β-D-glucopyranoside] was run?
Its viability at 5 µM is 57.3 ± 0.4%.

`COc1ccc2c(C[Se][C@@H]3O[C@H](CO)[C@H](O)[C@H](O)[C@H]3O)cc(=O)oc2c1` [compound 14, 7-Methoxycoumarin-4-ylmethyl 1-seleno-β-D-galactopyranoside] was tested. Which viability at 5 µM [1, 3] did it give?
Its viability at 5 µM is no more than 50%.
